# Results from different studies.
# Organism: Klebsiella pneumoniae
# Read-out: microbial growth
Structure (SMILES),assay,test system,conditions,MIC
CN[C@@H]1[C@@H](O)[C@@H](O[C@@H]2[C@@H](O)[C@H](O[C@H]3OC(CNCCO)=CC[C@H]3N)[C@@H](N)C[C@H]2NC(=O)[C@@H](O)CCN)OC[C@]1(C)O,,,,0.25 to 0.5 µg/mL
CO[C@H]1/C=C/O[C@@]2(C)Oc3c(C)c(O)c4c(O)c(c(/C=N/N5CCN(C)CC5)c(O)c4c3C2=O)NC(=O)/C(C)=C\C=C\[C@H](C)[C@H](O)[C@@H](C)[C@@H](O)[C@@H](C)[C@H](OC(C)=O)[C@@H]1C,broth dilution,ATCC700603,,10 µM
O=[N+]([O-])c1ccc(/C=N/Nc2nc(Nc3ccccc3)nc(N3CCOCC3)n2)o1,,,,> 120 µM
C[C@H]1[C@H](NC(=O)/C(=N\OC(C)(C)C(=O)O)c2csc(N)n2)C(=O)N1S(=O)(=O)O,broth dilution,ATCC700603,,0.63 µM
CN[C@H](CC(C)C)C(=O)N[C@H]1C(=O)N[C@@H](CC(N)=O)C(=O)N[C@H]2C(=O)N[C@H]3C(=O)N[C@H](C(=O)N[C@H](C(=O)O)c4cc(O)cc(O)c4-c4cc3ccc4O)[C@H](O)c3ccc(c(Cl)c3)Oc3cc2cc(c3O[C@@H]2O[C@H](CO)[C@@H](O)[C@H](O)[C@H]2O[C@H]2C[C@](C)(N)[C@H](O)[C@H](C)O2)Oc2ccc(cc2Cl)[C@H]1O,broth dilution,ATCC43816,,> 128 µM
NC1CCCCc2c1[nH]c1ccc(Br)cc21 (centres unmarked),broth dilution,ATCC10031,,16 µg/mL
CCCCCC/C=C\CCCCCCCCCc1cc(O)cc(O)c1,broth dilution,ATCC10031,,> 64 µg/mL
CC(=O)NCN1N=C(C)C(=NNn2c(-c3ccccc3)nc3ccccc3c2=O)C1=O,broth dilution,,24 h,59.9 µM
CC1(C)S[C@@H]2[C@H](NC(=O)COc3ccccc3)C(=O)N2[C@H]1C(=O)O,,,"18 h, clinical isolate",> 128 µg/mL
O=C(O)c1cn(C2CC2)c2cc(N3CCNCC3)c(F)cc2c1=O,,DSM30104,,≤ 0.03 µg/mL
CC(=O)O[C@H]1C[C@@]2(C)[C@@H](C[C@@H](O)[C@H]3[C@@]4(C)CC[C@@H](O)[C@@H](C)[C@@H]4CC[C@@]32C)/C1=C(\CCC=C(C)C)C(=O)O,broth dilution,ATCC700603,,640 µM
CCCCCCC#Cc1cncc(-c2nnc(SCc3ccc([N+](=O)[O-])cc3)n2C)c1,,,,≥ 20 µg/mL
O=C1NN=C(N=Cc2ccccc2O)C1=NNn1c(-c2ccccc2)nc2ccccc2c1=O,broth dilution,,24 h,55.4 µM
CN(C)[C@@H]1C(O)=C(C(N)=O)C(=O)[C@@]2(O)C(O)=C3C(=O)c4c(cc5ccc(-c6cccnc6)cc5c4O)C[C@H]3C[C@@H]12,broth dilution,ATCC13883,,32 µg/mL
Cc1c(CN(C)C(=O)/C=C/c2cnc3c(c2)CC(CCN)C(=O)N3)oc2ccccc12.Cl (centres unmarked),broth dilution,BAA2470,,4 µg/mL
CO[C@@H]1[C@@H](OC(N)=O)[C@@H](O)[C@H](Oc2ccc3c(O)c(NC(=O)c4ccc(O)c(CC=C(C)C)c4)c(=O)oc3c2C)OC1(C)C,broth dilution,ATCC700603,,160 µM
CN(C)[C@@H]1C(O)=C(C(N)=O)C(=O)[C@@]2(O)C(O)=C3C(=O)c4c(cc5ccc(-c6ccccc6)cc5c4O)C[C@H]3C[C@@H]12,broth dilution,ATCC13883,,32 µg/mL
